Converted amounts (≈) assume the structure as drawn. The source made the active and inactive calls. No cut-off for these calls is given here.
Key:
UACC-257 [1] = assay: Growth inhibition of human UACC257 cells at 10 uM incubated for 48 hrs by sulforhodamine B assay; format: functional, cell-based
Method in brief: (§1)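 NCI-60 single-dose screen at 10 µM for 48 h. Cells were grown in RPMI-1640 with 5% FBS and 2 mM L-glutamine and preincubated 24 h before compound. Time-zero plates were TCA-fixed at compound addition. After exposure, cells were TCA-fixed, stained with SRB and read at 515 nm. Percentage growth was calculated against time-zero and untreated-control absorbances.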

UACC-62 = assay: Growth inhibition of human UACC62 cells at 10 uM incubated for 48 hrs by sulforhodamine B assay; format: functional, cell-based; method in brief: as §1
HCT-116 = assay: Growth inhibition of human HCT116 cells at 10 uM incubated for 48 hrs by sulforhodamine B assay; format: functional, cell-based
Method in brief: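 NCI 60-cell-line screen at a single 10 µM dose. Cells in RPMI-1640 with 5% FBS and 2 mM L-glutamine, pre-incubated 24 h, then treated for 48 h at 37 °C. TCA fixation, sulforhodamine B staining, absorbance at 515 nm. Percentage growth calculated against time-zero and untreated controls.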

Staphylococcus aureus = assay: Antibacterial activity against methicillin-sensitive Staphylococcus aureus ATCC 25923 after 24 hrs by resazurin dye based microdilution assay; format: functional; details: ATCC 25923, 24 h
Method in brief: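 MIC taken as the lowest concentration giving visible inhibition and/or by resazurin (1 mg/mL). Gentamicin was the control. Run in duplicate, repeated at least three times.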

OVCAR-4 = assay: Growth inhibition of human OVCAR4 cells at 10 uM incubated for 48 hrs by sulforhodamine B assay; format: functional, cell-based
Method in brief: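 NCI 60-line panel, single 10 μM dose. Cells were grown in RPMI-1640 with 5% FBS and 2 mM L-glutamine and pre-incubated 24 h before compound addition (DMSO stock). Exposure was 48 h at 37 °C, 5% CO2. Cells were fixed with cold TCA (10% final), stained with 0.4% SRB, bound dye dissolved in 10 mM Tris base, A515 read. Growth was taken relative to time-zero and untreated control plates.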

Malme-3M = assay: Growth inhibition of human MALME-3M cells incubated for 48 hrs by sulforhodamine B assay; format: functional
Method in brief: (§2)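 Five-dose NCI SRB assay at 100, 10, 1.0, 0.1 and 0.01 μM for 48 h at 37 °C, 5% CO2. Medium was RPMI-1640 with 5% FBS and 2 mM glutamine. Time-zero plates were TCA-fixed at compound addition, A515 read after SRB staining. GI50 was solved from [(Ti−Tz)/(C−Tz)]×100 = 50. Values beyond the tested range are given as > or <.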

UACC-257 [2] = assay: Growth inhibition of human UACC257 cells incubated for 48 hrs by sulforhodamine B assay; format: functional; details: UACC-257, 48 h
Method in brief: (§3)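 NCI-60 panel cells grown in RPMI-1640 with 5% FBS and 2 mM L-glutamine, preincubated 24 h at 37 °C/5% CO2. Time-zero plates were TCA-fixed at compound addition. DMSO stocks were diluted in medium and tested at five final concentrations (100, 10, 1.0, 0.1, 0.01 µM) for 48 h. Cells were TCA-fixed, stained with SRB and read at 515 nm. GI50 = 50% lower net protein increase versus control.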

Hs-578T = assay: Growth inhibition of human Hs578T cells incubated for 48 hrs by sulforhodamine B assay; format: functional; method in brief: as §2
NCI-H322M = assay: Growth inhibition of human NCI-H322M cells incubated for 48 hrs by sulforhodamine B assay; format: functional; method in brief: as §2
SK-MEL-5 = assay: Growth inhibition of human SK-MEL-5 cells incubated for 48 hrs by sulforhodamine B assay; format: functional; details: SK-MEL-5, 48 h
Method in brief: (§4)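 NCI 60-line screen. Cells in RPMI-1640 with 5% FBS and 2 mM L-glutamine, preincubated 24 h, then time-zero plates TCA-fixed. Compounds from DMSO stocks given at five final concentrations (100, 10, 1.0, 0.1, 0.01 µM) for 48 h at 37 °C, 5% CO2. Cells fixed with 10% TCA, SRB-stained, read at 515 nm. GI50 is the concentration giving 50% lower net protein increase versus control.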

SF-295 = assay: Growth inhibition of human SF295 cells incubated for 48 hrs by sulforhodamine B assay; format: functional; details: SF-295, 48 h; method in brief: as §2
M14 = assay: Growth inhibition of human M14 cells incubated for 48 hrs by sulforhodamine B assay; format: functional; details: M14, 48 h; method in brief: as §2
ACHN = assay: Growth inhibition of human ACHN cells incubated for 48 hrs by sulforhodamine B assay; format: functional; method in brief: as §4
OVCAR-5 = assay: Growth inhibition of human OVCAR5 cells incubated for 48 hrs by sulforhodamine B assay; format: functional; details: OVCAR-5, 48 h; method in brief: as §4
MOLT-4 = assay: Growth inhibition of human MOLT4 cells incubated for 48 hrs by sulforhodamine B assay; format: functional; details: MOLT-4, 48 h; method in brief: as §4
HCC 2998 = assay: Growth inhibition of human HCC2998 cells incubated for 48 hrs by sulforhodamine B assay; format: functional; details: HCC 2998, 48 h; method in brief: as §4
EKVX = assay: Growth inhibition of human EKVX cells incubated for 48 hrs by sulforhodamine B assay; format: functional
Method in brief: (§5)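 NCI five-dose SRB assay (100, 10, 1.0, 0.1, 0.01 µM) with 48 h exposure in RPMI-1640 with 5% FBS and 2 mM L-glutamine. Cells fixed with TCA and stained with SRB, read at 515 nm. GI50 is the concentration where [(Ti−Tz)/(C−Tz)]×100 = 50.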

HOP-62 = assay: Growth inhibition of human HOP62 cells incubated for 48 hrs by sulforhodamine B assay; format: functional; details: HOP-62, 48 h; method in brief: as §5
SK-MEL-28 = assay: Growth inhibition of human SK-MEL-28 cells incubated for 48 hrs by sulforhodamine B assay; format: functional; details: SK-MEL-28, 48 h; method in brief: as §3
MDA-MB-231 = assay: Growth inhibition of human MDA-MB-231 cells incubated for 48 hrs by sulforhodamine B assay; format: functional; details: MDA-MB-231, 48 h; method in brief: as §2
DU-145 = assay: Growth inhibition of human DU145 cells incubated for 48 hrs by sulforhodamine B assay; format: functional; details: DU-145, 48 h; method in brief: as §5
NCI-H226 = assay: Growth inhibition of human NCI-H226 cells incubated for 48 hrs by sulforhodamine B assay; format: functional; details: NCI-H226, 48 h; method in brief: as §4
IGROV-1 = assay: Growth inhibition of human IGROV1 cells incubated for 48 hrs by sulforhodamine B assay; format: functional; details: IGROV-1, 48 h; method in brief: as §4
SF-539 = assay: Growth inhibition of human SF539 cells incubated for 48 hrs by sulforhodamine B assay; format: functional; details: SF-539, 48 h; method in brief: as §3
786-0 = assay: Growth inhibition of human 786-0 cells incubated for 48 hrs by sulforhodamine B assay; format: functional; details: 786-0, 48 h; method in brief: as §5
[3] = read-out: LC50 (the source's name)

SMILES: Clc1ccc(C2=NN(c3cc(Cl)cc(Cl)c3)C(c3cccc(Nc4ccnc5cc(Cl)ccc45)c3)C2)cc1 (stereo unspecified)
- growth inhibition (GI) (UACC-257 [1]): inactive
- growth inhibition (GI) (UACC-62): inactive
- growth inhibition (GI) (HCT-116): inactive
- MIC (Staphylococcus aureus): > 1000 µg/mL
- growth inhibition (GI) (OVCAR-4): inactive

SMILES: Clc1ccc(C2=NN(c3ccc(Cl)cc3)C(c3cccc(Nc4ccnc5cc(Cl)ccc45)c3)C2)cc1 (stereo unspecified)
- growth inhibition (GI) (UACC-257 [1]): inactive
- growth inhibition (GI) (UACC-62): inactive
- growth inhibition (GI) (HCT-116): inactive
- MIC (Staphylococcus aureus): > 1000 µg/mL
- growth inhibition (GI) (OVCAR-4): inactive

SMILES: O=CN1N=C(c2ccc(Cl)cc2)CC1c1cccc(Nc2ccnc3cc(Cl)ccc23)c1 (stereo unspecified)
- GI50 (Malme-3M): 1.27 µM
- CC50 (Malme-3M; [3]): 76.6 µM
- GI50 (UACC-257 [2]): 1.47 µM
- CC50 (UACC-257 [2]; [3]): > 100 µM
- GI50 (Hs-578T): 3.23 µM
- CC50 (Hs-578T; [3]): > 100 µM
- GI50 (NCI-H322M): 5.52 µM
- CC50 (NCI-H322M; [3]): > 100 µM
- GI50 (SK-MEL-5): 0.54 µM
- CC50 (SK-MEL-5; [3]): 5.05 µM
- GI50 (SF-295): 0.5 µM
- CC50 (SF-295; [3]): > 100 µM
- GI50 (M14): 1.55 µM
- CC50 (M14; [3]): > 100 µM
- growth inhibition (GI) (UACC-257 [1]): Active
- GI50 (ACHN): 2.64 µM
- CC50 (ACHN; [3]): > 100 µM
- growth inhibition (GI) (UACC-62): Active
- GI50 (OVCAR-5): 9.42 µM
- CC50 (OVCAR-5; [3]): > 100 µM
- GI50 (MOLT-4): 1.13 µM
- CC50 (MOLT-4; [3]): > 100 µM
- GI50 (HCC 2998): 3.12 µM
- CC50 (HCC 2998; [3]): > 100 µM
- GI50 (EKVX): 1.59 µM
- LC50 (EKVX): > 100 µM
- growth inhibition (GI) (HCT-116): Active
- MIC (Staphylococcus aureus): > 1000 µg/mL
- GI50 (HOP-62): 1.21 µM
- CC50 (HOP-62; [3]): 70 µM
- GI50 (SK-MEL-28): 3.15 µM
- CC50 (SK-MEL-28; [3]): > 100 µM
- growth inhibition (GI) (OVCAR-4): Active
- GI50 (MDA-MB-231): 2.74 µM
- CC50 (MDA-MB-231; [3]): > 100 µM
- GI50 (DU-145): 2.8 µM
- CC50 (DU-145; [3]): > 100 µM
- GI50 (NCI-H226): 1.87 µM
- CC50 (NCI-H226; [3]): > 100 µM
- GI50 (IGROV-1): 1.44 µM
- CC50 (IGROV-1; [3]): > 100 µM
- GI50 (SF-539): 1.69 µM
- CC50 (SF-539; [3]): 35.1 µM
- GI50 (786-0): 2.96 µM
- LC50 (786-0): 62.7 µM

SMILES: COc1ccc(C2=NN(c3ccccc3)C(c3cccc(Nc4ccnc5cc(Cl)ccc45)c3)C2)cc1 (stereo unspecified)
- growth inhibition (GI) (UACC-257 [1]): inactive
- growth inhibition (GI) (UACC-62): inactive
- growth inhibition (GI) (HCT-116): inactive
- MIC (Staphylococcus aureus): > 1000 µg/mL
- growth inhibition (GI) (OVCAR-4): inactive

SMILES: O=Cc1cccc(Nc2ccnc3cc(Cl)ccc23)c1
- MIC (Staphylococcus aureus): 62.5 µg/mL (≈ 221 µM)
